Measurements published in ChEMBL document CHEMBL3259614, “Design, synthesis, and structure-activity relationship studies of novel fused heterocycles-linked triazoles with good activity and water solubility” (J Med Chem, 2014).
Converted amounts (≈) assume the structure as drawn.

Legend:
Type in all cases: functional
Candida albicans [1] = assay: Antimicrobial activity against Candida albicans SC5314 after 24 hrs by serial dilution method; details: SC5314, 24 h
Procedure, shortened: (§1)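 Broth serial dilution MIC in 96-well plates following NCCLS/CLSI methods. Compounds were dissolved in DMSO and serially diluted in growth medium, with incubation at 35 °C. […] C. parapsilosis 22019 served as the quality-control strain in each assay.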

Candida albicans [2] = assay: Antimicrobial activity against Candida albicans Y0109 after 24 hrs by serial dilution method; details: Y0109, 24 h; procedure, shortened: as §1
Candida parapsilosis = assay: Antimicrobial activity against Candida parapsilosis 22019 after 24 hrs by serial dilution method; details: Lodderomyces parapsilosis, 22019, 24 h; procedure, shortened: as §1
Nakaseomyces glabratus = assay: Antimicrobial activity against Candida glabrata 537 after 24 hrs by serial dilution method; details: Nakaseomyces glabratus, 537, 24 h; procedure, shortened: as §1
Cryptococcus neoformans = assay: Antimicrobial activity against Cryptococcus neoformans 32609 after 72 hrs by serial dilution method; details: Cryptococcus neoformans, 32609, 72 h; procedure, shortened: as §1
Aspergillus fumigatus = assay: Antimicrobial activity against Aspergillus fumigatus 7544 after 48 hrs by serial dilution method; details: Aspergillus fumigatus, 7544, 48 h; procedure, shortened: as §1

Compound	MIC (Candida albicans [1]) [µg/mL]	MIC (Candida albicans [2]) [µg/mL]	MIC (Candida parapsilosis) [µg/mL]	MIC (Nakaseomyces glabratus) [µg/mL]	MIC (Cryptococcus neoformans) [µg/mL]	MIC (Aspergillus fumigatus) [µg/mL]
C[C@@H](N1CCc2nc(-c3ccsc3)sc2C1)[C@](O)(Cn1cncn1)c1ccc(F)cc1F	0.25 (≈ 0.528 µM)	0.25 (≈ 0.528 µM)	0.25 (≈ 0.528 µM)	0.25 (≈ 0.528 µM)	0.25 (≈ 0.528 µM)	8 (≈ 16.9 µM)
C[C@@H](N1CCn2nc(-c3ccc(C(F)(F)F)cc3)nc2C1)[C@](O)(Cn1cncn1)c1ccc(F)cc1F	0.25 (≈ 0.481 µM)	0.5 (≈ 0.963 µM)	0.5 (≈ 0.963 µM)	0.125 (≈ 0.241 µM)	1 (≈ 1.93 µM)	16 (≈ 30.8 µM)
C[C@@H](N1CCn2nc(-c3ccc(F)cc3F)nc2C1)[C@](O)(Cn1cncn1)c1ccc(F)cc1F	0.125 (≈ 0.256 µM)	0.125 (≈ 0.256 µM)	0.25 (≈ 0.513 µM)	0.5 (≈ 1.03 µM)	0.5 (≈ 1.03 µM)	> 64
CC(C)c1cccc(-c2nc3n(n2)CCN([C@H](C)[C@](O)(Cn2cncn2)c2ccc(F)cc2F)C3)c1	0.25 (≈ 0.507 µM)	4 (≈ 8.1 µM)	4 (≈ 8.1 µM)	4 (≈ 8.1 µM)	8 (≈ 16.2 µM)	16 (≈ 32.4 µM)
C[C@@H](N1CCn2nc(-c3cccc(F)c3)nc2C1)[C@](O)(Cn1cncn1)c1ccc(F)cc1F	0.125 (≈ 0.266 µM)	0.125 (≈ 0.266 µM)	0.5 (≈ 1.07 µM)	0.25 (≈ 0.533 µM)	0.5 (≈ 1.07 µM)	16 (≈ 34.1 µM)
C[C@@H](N1CCn2nc(-c3cccc(C#N)c3)nc2C1)[C@](O)(Cn1cncn1)c1ccc(F)cc1F	0.125 (≈ 0.262 µM)	0.125 (≈ 0.262 µM)	0.125 (≈ 0.262 µM)	0.5 (≈ 1.05 µM)	0.5 (≈ 1.05 µM)	16 (≈ 33.6 µM)
CC(C)c1ccc(-c2nc3n(n2)CCN([C@H](C)[C@](O)(Cn2cncn2)c2ccc(F)cc2F)C3)cc1	0.5 (≈ 1.01 µM)	0.5 (≈ 1.01 µM)	1 (≈ 2.03 µM)	1 (≈ 2.03 µM)	2 (≈ 4.05 µM)	16 (≈ 32.4 µM)
C[C@@H](N1CCn2nc(-c3cccs3)nc2C1)[C@](O)(Cn1cncn1)c1ccc(F)cc1F	0.125 (≈ 0.273 µM)	0.125 (≈ 0.273 µM)	0.125 (≈ 0.273 µM)	0.25 (≈ 0.546 µM)	0.125 (≈ 0.273 µM)	8 (≈ 17.5 µM)
C[C@@H](N1CCn2nc(-c3ccco3)nc2C1)[C@](O)(Cn1cncn1)c1ccc(F)cc1F	0.125 (≈ 0.283 µM)	0.125 (≈ 0.283 µM)	0.25 (≈ 0.566 µM)	0.25 (≈ 0.566 µM)	0.25 (≈ 0.566 µM)	16 (≈ 36.2 µM)
C[C@@H](N1CCn2nc(-c3ccsc3)nc2C1)[C@](O)(Cn1cncn1)c1ccc(F)cc1F	0.125 (≈ 0.273 µM)	0.125 (≈ 0.273 µM)	0.125 (≈ 0.273 µM)	0.125 (≈ 0.273 µM)	0.125 (≈ 0.273 µM)	16 (≈ 35 µM)
C[C@@H](N1CCn2nc(Br)nc2C1)[C@](O)(Cn1cncn1)c1ccc(F)cc1F	0.125 (≈ 0.275 µM)	0.125 (≈ 0.275 µM)	0.25 (≈ 0.55 µM)	0.5 (≈ 1.1 µM)	0.25 (≈ 0.55 µM)	16 (≈ 35.2 µM)
C[C@@H](N1CCn2nc(-c3cncc(F)c3)nc2C1)[C@](O)(Cn1cncn1)c1ccc(F)cc1F	0.125 (≈ 0.266 µM)	0.125 (≈ 0.266 µM)	0.125 (≈ 0.266 µM)	1 (≈ 2.13 µM)	0.125 (≈ 0.266 µM)	32 (≈ 68 µM)
C[C@@H](N1CCn2nc(-c3cncc(C#N)c3)nc2C1)[C@](O)(Cn1cncn1)c1ccc(F)cc1F	0.125 (≈ 0.262 µM)	0.125 (≈ 0.262 µM)	0.25 (≈ 0.524 µM)	1 (≈ 2.09 µM)	0.125 (≈ 0.262 µM)	64 (≈ 134 µM)

Now those with a lower MIC (Candida albicans [1]), led by results:

MIC (Candida albicans [1]) [µg/mL]	MIC (Candida albicans [2]) [µg/mL]	MIC (Candida parapsilosis) [µg/mL]	MIC (Nakaseomyces glabratus) [µg/mL]	MIC (Cryptococcus neoformans) [µg/mL]	MIC (Aspergillus fumigatus) [µg/mL]	Compound
0.0625 (≈ 0.134 µM)	0.125 (≈ 0.269 µM)	0.125 (≈ 0.269 µM)	0.125 (≈ 0.269 µM)	0.125 (≈ 0.269 µM)	32 (≈ 68.7 µM)	Cc1ccc(-c2nc3n(n2)CCN([C@H](C)[C@](O)(Cn2cncn2)c2ccc(F)cc2F)C3)cc1
0.0625 (≈ 0.13 µM)	0.125 (≈ 0.26 µM)	0.25 (≈ 0.519 µM)	0.125 (≈ 0.26 µM)	0.125 (≈ 0.26 µM)	32 (≈ 66.5 µM)	COc1ccc(-c2nc3n(n2)CCN([C@H](C)[C@](O)(Cn2cncn2)c2ccc(F)cc2F)C3)cc1
0.0625 (≈ 0.13 µM)	0.125 (≈ 0.26 µM)	0.25 (≈ 0.519 µM)	0.125 (≈ 0.26 µM)	0.25 (≈ 0.519 µM)	32 (≈ 66.5 µM)	COc1cccc(-c2nc3n(n2)CCN([C@H](C)[C@](O)(Cn2cncn2)c2ccc(F)cc2F)C3)c1
0.0625 (≈ 0.138 µM)	0.0625 (≈ 0.138 µM)	0.0312 (≈ 0.0691 µM)	0.125 (≈ 0.276 µM)	0.125 (≈ 0.276 µM)	16 (≈ 35.4 µM)	C[C@@H](N1CCn2nc(-c3ccncc3)nc2C1)[C@](O)(Cn1cncn1)c1ccc(F)cc1F
0.0312 (≈ 0.0689 µM)	0.125 (≈ 0.276 µM)	0.0625 (≈ 0.138 µM)	0.0625 (≈ 0.138 µM)	0.0625 (≈ 0.138 µM)	32 (≈ 70.6 µM)	C[C@@H](N1CCn2nc(-c3cncnc3)nc2C1)[C@](O)(Cn1cncn1)c1ccc(F)cc1F
0.0156 (≈ 0.0332 µM)	0.0625 (≈ 0.133 µM)	0.0625 (≈ 0.133 µM)	0.0312 (≈ 0.0664 µM)	0.0312 (≈ 0.0664 µM)	2 (≈ 4.25 µM)	C[C@@H](N1CCn2nc(-c3ccc(F)nc3)nc2C1)[C@](O)(Cn1cncn1)c1ccc(F)cc1F
